Source: PubChem BioAssay
Rows were chosen to be rich in hits. Some 3.5% of all compounds tested hit in one or more screens of this group.
RGS4 pot: RGS4 potentiation or activation. HEK293 M3R/inducible RGS4, carbachol calcium flux Fluo4; stronger effect = lower value. B-score at 10 µM. 310,000 tested, 0.92% active. AID 463111;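 active = B-score of the integrated calcium signal more than 4 SD below the library mean, with starting fluorescence not abnormally high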;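 note: negative B-score means reduced calcium response which marks RGS4 activation or potentiation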
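Assay system: HEK293 FlpIn-TREx cells, stable M3R, doxycycline-inducible RGS4 / Probe or stimulus: carbachol, ECmax concentration / Times: overnight RGS4 induction, 30 min dye load 37 °C, 20 min compound RT / Signal: kinetic calcium fluorescence imaging with Fluo4-AM dye, 2 µM / Measure: Agonist-evoked peak-minus-minimum fluorescence over baseline, integrated ratio, B score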
RGS4 block: human RGS4 inhibition; P49798; HEK293 M3R/RGS4 inducible, Fluo-4 calcium flux; stronger effect = higher value; triggered by carbachol at its EC20; B-score at 10 µM; 310,000 tested, 0.45% active; AID 463165;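 active = B-score, a plate-corrected calcium signal, over three deviations above library mean, with baseline fluorescence within five deviations of library mean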;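 note: RGS4 expression induced by doxycycline in cells with stable M3 receptor; B-score is computed from the integrated fluorescence ratio over baseline after carbachol; higher B-score means a larger calcium signal and so more RGS4 inhibition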
Target sequence (P49798 whole entry, looked up): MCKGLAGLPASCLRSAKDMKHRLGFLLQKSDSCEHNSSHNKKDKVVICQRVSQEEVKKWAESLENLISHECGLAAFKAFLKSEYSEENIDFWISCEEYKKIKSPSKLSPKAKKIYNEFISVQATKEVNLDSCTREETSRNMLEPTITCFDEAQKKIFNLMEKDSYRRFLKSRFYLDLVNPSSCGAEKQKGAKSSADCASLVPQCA
MrgX1 agonist: human MrgX1 receptor agonism, primary screen | Q96LB2 | MrgX1-HEK293 cells, Fluo-4 calcium fluorescence, agonist mode; stronger effect = higher value | B-score at 10 µM | 310,000 tested, 0.44% active | AID 588627;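 active = calcium response B-score plate-corrected fluorescence ratio at least 3 library SD, with starting fluorescence B-score inside 5 SD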
Target sequence (Q96LB2 whole entry, looked up): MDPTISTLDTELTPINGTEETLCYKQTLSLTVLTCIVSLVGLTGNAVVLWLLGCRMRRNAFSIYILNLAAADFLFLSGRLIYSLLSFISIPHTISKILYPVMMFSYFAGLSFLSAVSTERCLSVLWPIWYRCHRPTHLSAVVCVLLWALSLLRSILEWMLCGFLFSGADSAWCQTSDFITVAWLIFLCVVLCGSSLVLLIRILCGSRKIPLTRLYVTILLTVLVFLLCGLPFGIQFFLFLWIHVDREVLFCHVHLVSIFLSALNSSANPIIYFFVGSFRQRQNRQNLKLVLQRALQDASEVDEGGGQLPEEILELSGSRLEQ
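Material: MrgX1-expressing HEK293 cells; input: 15,000 cells per well; doses: test compound given as first of three sequential additions; schedule: overnight plating before 1 h dye loading; technique: Fluo-4 NW calcium-flux fluorescence, kinetic read; evaluation: baseline-normalised fluorescence change ratio, B-scored; control set: plate-wise positive and negative controls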
MrgX1 allo act: allosterically activates human MrgX1 receptor signaling; Q96LB2; MrgX1-HEK293, Fluo-4 calcium flux, FDSS; stronger effect = higher value; B-score at 10 µM; 310,000 tested, 0.63% active; AID 588675;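 active = plate-corrected calcium response at least 3 library SD above typical, normal starting fluorescence, not activating the receptor alone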;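 note: compound read alongside a low EC10 to EC30 dose of BAM8-22 agonist; peak minus trough fluorescence over baseline measured at the second addition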
MrgX1 antagonist: antagonists of human MrgX1 receptor | MRGX1-HEK293 calcium flux, Fluo-4, BAM8-22 antagonism; stronger effect = lower value | Q96LB2 | 310,000 tested, 1.3% active | B-score at 10 µM | AID 588676;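 active = calcium-response B-score plate-corrected more than 3 library SD below zero, starting fluorescence within 5 deviations, no agonist response on first addition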;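 note: peak minus trough fluorescence over baseline after final BAM8-22 challenge near maximal dose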
MrgX1 ant reconf: reconfirmed antagonist of human MrgX1 receptor signaling. 2,300 tested, 19% active. shares compounds with MrgX1 antagonist. MrgX1-HEK293, BAM8-22 calcium flux, Fluo-4; stronger effect = lower value. remaining BAM8-22 calcium response % of control (stronger effect = lower value), % at 10 µM;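 active = remaining agonist calcium response no higher than 100% minus 3 SD of agonist-only control wells, with starting fluorescence near control levels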;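 note: agonist BAM8-22 given at a near maximal EC90 to ECmax level; peak minus minimum fluorescence divided by baseline after agonist addition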
HEK293 Ca flux: MrgX1 antagonist counter-screen hit in parental HEK293 cells; Fluo-4 calcium fluorescence, FDSS; shares compounds with MrgX1 antagonist; fluorescence ratio F(max-min)/F0 at 10 µM; 4,000 tested, 2% active;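 active = duplicate-averaged calcium fluorescence ratio at least three times the standard deviation of buffer wells, a nonspecific response in parental cells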
HEK293 Ca counter: activity in parental HEK293 cells without MrgX1; fluorescence ratio F(max-min)/F0 at 10 µM; shares compounds with MrgX1 antagonist; 4,000 tested, 0.4% active; parental HEK293 calcium flux, Fluo-4 fluorescence ratio; stronger effect = higher value; AID 624114;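 active = calcium fluorescence ratio, averaged over duplicates, at least 3 SD of the buffer-well ratio, meaning a nonspecific response in receptor-free cells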;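 note: untransfected parental HEK293 lacking MrgX1 used as counterscreen for MrgX1 allosteric activators; fluorescence change taken during the second addition on a kinetic imager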
HEK293 Ca cntr2: MrgX1 activator counter-screen hit in parental HEK293 cells | shares compounds with MrgX1 antagonist | Fluo-4 calcium fluorescence (FDSS); stronger effect = higher value | fluorescence ratio F(max-min)/F0 at 10 µM | 4,000 tested, 8.7% active | AID 624115;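 active = calcium fluorescence ratio at least three times the spread of buffer wells, meaning a non-specific response in parental cells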
Each line names hits and unclear results; the compound was inactive in the other large screens (follow-up assays come after a bar, where shown).

Cc1nn(C)c(C)c1NS(=O)(=O)c1cccc(Br)c1	MrgX1 antagonist -4.71 | MrgX1 ant reconf inactive | HEK293 Ca flux inactive | HEK293 Ca counter inactive | HEK293 Ca cntr2 inactive
O=C(Nc1ccccc1)c1cccc(N2CCCC2=O)c1	MrgX1 antagonist -6.7 | MrgX1 ant reconf inactive | HEK293 Ca flux inactive | HEK293 Ca counter inactive | HEK293 Ca cntr2 inactive
CCOC(=O)Cn1cc(C(=O)C(C)(C)C)c2ccccc21	MrgX1 antagonist -4.9 | MrgX1 ant reconf inactive | HEK293 Ca flux inactive | HEK293 Ca counter inactive | HEK293 Ca cntr2 inactive
CCOC(=O)CNC(=O)CSc1ccc(-c2nc3ccccc3[nH]2)cn1	MrgX1 antagonist -4.8 | MrgX1 ant reconf inactive | HEK293 Ca flux inactive | HEK293 Ca counter inactive | HEK293 Ca cntr2 inactive
COC(=O)c1cc(NC(=O)c2ccc(-c3ccccc3)cc2)ccc1Cl	MrgX1 antagonist -8.14 | MrgX1 ant reconf inactive | HEK293 Ca flux inactive | HEK293 Ca counter inactive | HEK293 Ca cntr2 inactive
COc1ccc(N(CC(=O)NCc2ccccc2)S(=O)(=O)c2c(C)nn(C)c2C)cc1	MrgX1 antagonist -6.6 | MrgX1 ant reconf inactive | HEK293 Ca flux inactive | HEK293 Ca counter inactive | HEK293 Ca cntr2 inactive
CC(C)(C)c1ccc(S(=O)(=O)N2CCC(c3nc4ccc(Cl)cc4[nH]3)CC2)cc1	MrgX1 antagonist -6.05 | MrgX1 ant reconf inactive | HEK293 Ca flux inactive | HEK293 Ca counter inactive | HEK293 Ca cntr2 inactive
Nc1ccc(Oc2ccc(F)cc2)nc1	none
Cc1ccc(NC(=O)c2ccc3c(c2)C(=O)N(Cc2cccnc2)C3=O)c(C)c1	none
COc1cc([N+](=O)[O-])ccc1NC(=O)COC(=O)CCS(=O)(=O)c1ccc(C)cc1	none
Cc1ccc(S(=O)(=O)N(C)C)cc1NC(=O)COC(=O)c1ccc2c(c1)OCCO2	none
CC(=O)Nc1scc(C)c1-c1nc2ccccc2s1	none
Cc1cccc(N(CC(=O)NC2CCCCC2)C(=O)c2c(C)noc2C)c1	MrgX1 antagonist -6.5 | MrgX1 ant reconf inactive | HEK293 Ca flux inactive | HEK293 Ca counter inactive | HEK293 Ca cntr2 inactive
Cc1cccc(C(=O)NCC(=O)N2CCN(S(=O)(=O)c3ccccc3)CC2)c1	MrgX1 antagonist -4.6 | MrgX1 ant reconf inactive | HEK293 Ca flux inactive | HEK293 Ca counter inactive | HEK293 Ca cntr2 inactive
COC(=O)Nc1c(-c2ccccc2)nc2ccc(C)cn12	none
CC(C)CCNC(=O)c1onc(CSc2ccccc2)c1C(=O)NCCC(C)C	none
O=C(c1ccccc1O)N1N=C(C(F)(F)F)CC1(O)c1ccc([N+](=O)[O-])cc1 (centres undefined)	none
O=C(NCCCN1CCCC1=O)c1ccc2c(=O)n(-c3ccccc3F)c(=S)[nH]c2c1	none
CCc1ccccc1NC(=O)CN(C)C(=O)CSc1nc2cc(Cl)ccc2s1	none
CCOC(=O)C1=C(C)N(C)C(C)=C(C(=O)OCC)C1c1ccccn1	MrgX1 antagonist -7.2 | MrgX1 ant reconf inactive | HEK293 Ca flux inactive | HEK293 Ca counter inactive | HEK293 Ca cntr2 inactive
CC(=O)c1ccc(NC(=O)Oc2ccccc2)cc1	none
Oc1c(Cl)cc(Cl)cc1/C=C/c1ccc2cccc(O)c2n1	MrgX1 antagonist -7.7 | MrgX1 ant reconf inactive | HEK293 Ca flux inactive | HEK293 Ca counter inactive | HEK293 Ca cntr2 inactive
CC(C)Oc1ccc(C(CCN)C2CCCCC2)cc1 (centres undefined)	MrgX1 antagonist -4.7 | MrgX1 ant reconf inactive | HEK293 Ca flux inactive | HEK293 Ca counter inactive | HEK293 Ca cntr2 inactive
COc1ccc(OC)c(C2=Nn3c(nnc3C3CCCCC3)SC2)c1	none
CCN1C(=O)C(O)(CC(=O)/C=C/C=C/c2ccccc2)c2ccccc21 (centres undefined)	none
Cc1ccc2cc(CN(Cc3cccs3)Cc3nnnn3CC3CCCO3)c(=O)[nH]c2c1 (centres undefined)	MrgX1 antagonist -4.8 | MrgX1 ant reconf inactive | HEK293 Ca flux inactive | HEK293 Ca counter inactive | HEK293 Ca cntr2 inactive
CC1=Nc2ccc3ccccc3c2C1(C)C	MrgX1 antagonist -5.8 | MrgX1 ant reconf inactive | HEK293 Ca flux inactive | HEK293 Ca counter inactive | HEK293 Ca cntr2 inactive
CCCc1cc(=O)n2[nH]c(NCc3cccs3)nc2n1	MrgX1 antagonist -10.5 | MrgX1 ant reconf inactive | HEK293 Ca flux inactive | HEK293 Ca counter inactive | HEK293 Ca cntr2 inactive
Cn1cccc1Cc1nnc(SCC(=O)NCC2CCCO2)n1C (centres undefined)	none
CSc1nnc2n(C)c3c(c(=O)n12)C1(CCCC1)Cc1ccccc1-3	none
Cc1nnc(NC(=O)CCSc2ccc(Cl)cc2)s1	none
CCN(CC)CCCn1c2c(c(SCC(=O)N3CCCc4ccccc43)nc1=O)CCC2	none
CC(=O)C(C)n1c(CN(C)Cc2ccccc2)nc2c1c(=O)n(C)c(=O)n2C (centres undefined)	none
Cc1ccc(C)c(S(=O)(=O)N2CCN(C(=O)CSC(=S)N3CCCC3)CC2)c1	MrgX1 antagonist -5.3 | MrgX1 ant reconf inactive | HEK293 Ca flux inactive | HEK293 Ca counter inactive | HEK293 Ca cntr2 inactive
c1ccc(-c2ccc(Oc3cc(N4CCOCC4)nc(-c4ccccc4)n3)cc2)cc1	none
COc1cc(/C=C2/C(=O)N(c3ccccc3)N=C2C)ccc1OS(=O)(=O)c1ccccc1	none
CC(NS(=O)(=O)c1ccc2c(c1)oc(=O)n2C)c1ccccc1 (centres undefined)	none
CC1Cc2ccccc2N1S(=O)(=O)c1cccc(C(=O)Nc2cccnc2)c1 (centres undefined)	MrgX1 antagonist -4.6 | MrgX1 ant reconf inactive | HEK293 Ca flux inactive | HEK293 Ca counter inactive | HEK293 Ca cntr2 inactive
COc1ccc2c(=O)c(N3C(=O)c4ccccc4C3=O)c(C)oc2c1	MrgX1 antagonist -5.2 | MrgX1 ant reconf inactive | HEK293 Ca flux inactive | HEK293 Ca counter inactive | HEK293 Ca cntr2 inactive
COc1ccc(-c2nn(-c3ccccc3)cc2C=O)cc1[N+](=O)[O-]	none
CC(C)c1cc(C(C)C)c(S(=O)(=O)N2CCNCC2)c(C(C)C)c1	none
C=CCN1C(=O)c2ccc(C(=O)N(CCC)CC(=O)Nc3ccccc3C)cc2C1=O	none
